Experimental data taken from ChEMBL document CHEMBL5661979, “Pharmacological inhibition of BMK1 suppresses tumor growth through promyelocytic leukemia protein” (Cancer Cell, 2010).

What was measured:
[1] = target: Glycogen synthase kinase-3 alpha (Homo sapiens, UniProt P49840); assay: Inhibition of GSK3A in human HeLa cells lysate pre incubated for 15 mins followed by ATP acyl phosphate probe addition and measured after 10 mins by LC-MS/MS analysis; format: subcellular
[2] = target: T1, Phosphatidylinositol 5-phosphate 4-kinase type-2 alpha (Homo sapiens, UniProt P48426); assay: Inhibition of PIP5K2A in human HeLa cells lysate pre incubated for 15 mins followed by ATP acyl phosphate probe addition and measured after 10 mins by LC-MS/MS analysis; format: subcellular
T1 sequence (P48426 whole entry): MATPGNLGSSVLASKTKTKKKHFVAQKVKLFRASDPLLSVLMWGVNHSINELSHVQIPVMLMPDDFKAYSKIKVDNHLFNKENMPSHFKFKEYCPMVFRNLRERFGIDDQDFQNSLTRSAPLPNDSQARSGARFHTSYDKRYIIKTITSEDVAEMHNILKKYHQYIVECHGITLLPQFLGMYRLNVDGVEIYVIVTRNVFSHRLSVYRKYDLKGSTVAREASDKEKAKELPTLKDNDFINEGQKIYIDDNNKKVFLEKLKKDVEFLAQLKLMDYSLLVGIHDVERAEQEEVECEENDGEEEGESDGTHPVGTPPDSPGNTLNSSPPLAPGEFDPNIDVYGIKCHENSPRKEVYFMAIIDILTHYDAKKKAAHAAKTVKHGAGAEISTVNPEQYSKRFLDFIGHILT

[3] = target: T1, Phosphatidylinositol 5-phosphate 4-kinase type-2 alpha; assay: Inhibition of PIP5K2A LIP1 labeling site in human HeLa cells lysate pre incubated for 15 mins followed by ATP acyl phosphate probe addition and measured after 10 mins by LC-MS/MS analysis; format: subcellular
[4] = target: EKC/KEOPS complex subunit TP53RK (Homo sapiens, UniProt Q96S44); assay: Inhibition of PRPK in human HeLa cells lysate pre incubated for 15 mins followed by ATP acyl phosphate probe addition and measured after 10 mins by LC-MS/MS analysis; format: subcellular
Chain of EKC/KEOPS complex subunit TP53RK (Q96S44 whole entry, one chain of several): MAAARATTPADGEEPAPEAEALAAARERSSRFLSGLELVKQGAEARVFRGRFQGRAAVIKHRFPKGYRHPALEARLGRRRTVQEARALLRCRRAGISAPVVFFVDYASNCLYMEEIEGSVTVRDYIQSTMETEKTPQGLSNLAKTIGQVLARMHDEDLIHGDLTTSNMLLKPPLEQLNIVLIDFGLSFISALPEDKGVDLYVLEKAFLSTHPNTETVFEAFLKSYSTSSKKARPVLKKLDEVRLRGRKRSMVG

[5] = Inhibition of SRC/FYN/YES in human HeLa cells lysate pre incubated for 15 mins followed by ATP acyl phosphate probe addition and measured after 10 mins by LC-MS/MS analysis; format: subcellular
[6] = target: Cyclin-dependent kinase 2 (Homo sapiens, UniProt P24941); assay: Inhibition of CDK2 K1 site in human HeLa cells lysate pre incubated for 15 mins followed by ADP acyl phosphate probe addition and measured after 10 mins by LC-MS/MS analysis; format: subcellular
In short: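 KiNativ profiling in HeLa lysate (5 mg/mL total protein). Lysate incubated 15 min with inhibitor at 50, 10, 2, 0.8 or 0 μM. ATP or ADP acylphosphate probe then added (5 μM final) and reacted 10 min. Reaction stopped with urea and analysed by targeted MS, using up to four fragment ions per kinase peptide-probe conjugate. % inhibition taken against untreated lysate. Run in duplicate.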

[7] = target: Cyclin-dependent kinase 15 (Homo sapiens, UniProt Q96Q40); assay: Inhibition of PFTAIRE2 in human HeLa cells lysate pre incubated for 15 mins followed by ADP acyl phosphate probe addition and measured after 10 mins by LC-MS/MS analysis; format: subcellular
Chain of Cyclin-dependent kinase 15 (Q96Q40 whole entry): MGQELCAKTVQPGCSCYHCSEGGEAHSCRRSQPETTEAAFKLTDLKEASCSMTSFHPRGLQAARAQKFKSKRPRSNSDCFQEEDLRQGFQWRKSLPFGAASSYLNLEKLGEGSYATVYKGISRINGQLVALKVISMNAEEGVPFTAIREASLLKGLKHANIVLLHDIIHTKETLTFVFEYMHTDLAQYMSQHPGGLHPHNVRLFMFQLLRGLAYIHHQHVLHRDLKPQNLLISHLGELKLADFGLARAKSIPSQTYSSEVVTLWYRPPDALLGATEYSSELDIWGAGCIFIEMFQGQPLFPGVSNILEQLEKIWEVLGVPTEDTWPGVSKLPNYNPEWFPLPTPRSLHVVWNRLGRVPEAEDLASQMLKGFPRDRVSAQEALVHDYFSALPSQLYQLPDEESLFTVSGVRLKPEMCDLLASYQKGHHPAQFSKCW

[8] = target: Epidermal growth factor receptor (Homo sapiens, UniProt P00533); assay: Inhibition of EGFR in human HeLa cells lysate at 2 uM pre incubated for 15 mins followed by ADP acyl phosphate probe addition and measured after 10 mins by LC-MS/MS analysis relative to control; format: subcellular; conditions: time 25.0 min
Chain of Epidermal growth factor receptor (P00533 whole entry): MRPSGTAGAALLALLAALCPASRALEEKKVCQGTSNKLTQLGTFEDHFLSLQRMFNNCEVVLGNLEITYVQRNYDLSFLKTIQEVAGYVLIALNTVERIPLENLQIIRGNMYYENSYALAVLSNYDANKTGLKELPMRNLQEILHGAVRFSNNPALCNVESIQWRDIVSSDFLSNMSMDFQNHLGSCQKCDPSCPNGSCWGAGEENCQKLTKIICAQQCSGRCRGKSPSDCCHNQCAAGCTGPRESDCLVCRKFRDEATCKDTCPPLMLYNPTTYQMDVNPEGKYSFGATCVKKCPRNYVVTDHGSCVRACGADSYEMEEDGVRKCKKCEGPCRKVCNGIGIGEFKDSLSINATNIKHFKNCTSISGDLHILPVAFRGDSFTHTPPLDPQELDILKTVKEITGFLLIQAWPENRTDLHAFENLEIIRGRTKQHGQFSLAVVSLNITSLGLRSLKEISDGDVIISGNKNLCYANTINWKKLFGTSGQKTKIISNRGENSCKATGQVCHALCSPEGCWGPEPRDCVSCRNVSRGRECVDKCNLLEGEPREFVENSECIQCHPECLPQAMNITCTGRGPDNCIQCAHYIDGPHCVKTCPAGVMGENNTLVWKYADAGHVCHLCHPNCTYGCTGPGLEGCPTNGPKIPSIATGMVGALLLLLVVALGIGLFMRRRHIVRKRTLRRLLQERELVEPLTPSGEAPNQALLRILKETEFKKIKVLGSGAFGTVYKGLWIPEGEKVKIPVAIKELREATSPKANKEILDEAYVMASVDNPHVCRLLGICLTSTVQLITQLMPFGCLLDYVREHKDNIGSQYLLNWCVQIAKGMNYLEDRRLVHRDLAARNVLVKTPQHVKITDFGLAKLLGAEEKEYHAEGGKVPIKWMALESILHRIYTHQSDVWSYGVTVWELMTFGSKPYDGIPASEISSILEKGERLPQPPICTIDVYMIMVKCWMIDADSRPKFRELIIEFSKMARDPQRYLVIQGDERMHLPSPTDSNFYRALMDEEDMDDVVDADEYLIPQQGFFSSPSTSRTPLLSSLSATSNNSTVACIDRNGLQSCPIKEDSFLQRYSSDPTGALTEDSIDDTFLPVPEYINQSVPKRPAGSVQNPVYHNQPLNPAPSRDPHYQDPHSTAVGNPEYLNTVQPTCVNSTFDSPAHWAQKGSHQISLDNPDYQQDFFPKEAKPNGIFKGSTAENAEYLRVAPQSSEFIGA

[9] = Inhibition of KHS1/2 in human HeLa cells lysate at 50 uM pre incubated for 15 mins followed by ATP acyl phosphate probe addition and measured after 10 mins by LC-MS/MS analysis relative to control; conditions: 25 min, condition cancer
[10] = target: RPS6KA1/RPS6KA2/RPS6KA3 (Homo sapiens, UniProt P51812+Q15349+Q15418); assay: Inhibition of RSK1/2/3 in human HeLa cells lysate at 10 uM pre incubated for 15 mins followed by ATP acyl phosphate probe addition and measured after 10 mins by LC-MS/MS analysis relative to control; format: subcellular; conditions: time 25.0 min
Chain of RPS6KA1/RPS6KA2/RPS6KA3 (P51812 whole entry, looked up): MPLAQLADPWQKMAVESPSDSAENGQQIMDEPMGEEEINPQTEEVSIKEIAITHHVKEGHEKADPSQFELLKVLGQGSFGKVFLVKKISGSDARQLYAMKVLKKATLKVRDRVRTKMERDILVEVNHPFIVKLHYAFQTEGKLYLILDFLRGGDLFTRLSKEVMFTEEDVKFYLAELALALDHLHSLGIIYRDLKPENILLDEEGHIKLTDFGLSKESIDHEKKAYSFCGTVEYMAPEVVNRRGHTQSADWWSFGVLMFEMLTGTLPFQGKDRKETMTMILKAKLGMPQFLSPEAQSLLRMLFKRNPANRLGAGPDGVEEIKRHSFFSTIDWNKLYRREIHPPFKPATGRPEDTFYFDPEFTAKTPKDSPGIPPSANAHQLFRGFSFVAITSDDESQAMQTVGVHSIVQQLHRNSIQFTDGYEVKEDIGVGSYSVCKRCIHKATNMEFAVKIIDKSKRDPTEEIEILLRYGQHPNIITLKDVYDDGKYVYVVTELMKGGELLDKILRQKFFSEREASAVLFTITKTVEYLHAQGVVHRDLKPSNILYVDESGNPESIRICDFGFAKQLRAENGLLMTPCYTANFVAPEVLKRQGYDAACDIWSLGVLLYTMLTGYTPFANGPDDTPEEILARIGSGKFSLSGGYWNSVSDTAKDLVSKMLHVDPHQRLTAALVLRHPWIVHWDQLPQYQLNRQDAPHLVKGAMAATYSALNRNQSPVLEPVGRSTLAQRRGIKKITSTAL
Chain of RPS6KA1/RPS6KA2/RPS6KA3 (Q15349 whole entry, looked up): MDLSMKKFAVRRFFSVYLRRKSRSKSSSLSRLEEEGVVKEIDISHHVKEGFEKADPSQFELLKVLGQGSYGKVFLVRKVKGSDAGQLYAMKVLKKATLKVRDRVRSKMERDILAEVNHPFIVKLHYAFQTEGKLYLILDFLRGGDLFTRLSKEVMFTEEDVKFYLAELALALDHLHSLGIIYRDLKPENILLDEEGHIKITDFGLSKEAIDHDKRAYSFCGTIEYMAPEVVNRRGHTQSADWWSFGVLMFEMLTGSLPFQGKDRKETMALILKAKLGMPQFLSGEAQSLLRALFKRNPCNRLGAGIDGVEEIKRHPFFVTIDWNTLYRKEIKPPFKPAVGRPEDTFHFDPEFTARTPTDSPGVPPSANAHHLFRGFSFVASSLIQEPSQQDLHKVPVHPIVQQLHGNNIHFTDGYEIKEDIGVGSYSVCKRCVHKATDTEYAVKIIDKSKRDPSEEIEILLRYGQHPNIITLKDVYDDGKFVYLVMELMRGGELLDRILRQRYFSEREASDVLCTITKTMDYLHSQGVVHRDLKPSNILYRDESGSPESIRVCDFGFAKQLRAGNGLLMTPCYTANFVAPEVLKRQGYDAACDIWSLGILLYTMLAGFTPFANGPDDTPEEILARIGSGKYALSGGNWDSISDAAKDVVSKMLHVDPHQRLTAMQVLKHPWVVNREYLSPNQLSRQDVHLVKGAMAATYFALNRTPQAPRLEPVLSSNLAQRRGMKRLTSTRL
Chain of RPS6KA1/RPS6KA2/RPS6KA3 (Q15418 whole entry, looked up): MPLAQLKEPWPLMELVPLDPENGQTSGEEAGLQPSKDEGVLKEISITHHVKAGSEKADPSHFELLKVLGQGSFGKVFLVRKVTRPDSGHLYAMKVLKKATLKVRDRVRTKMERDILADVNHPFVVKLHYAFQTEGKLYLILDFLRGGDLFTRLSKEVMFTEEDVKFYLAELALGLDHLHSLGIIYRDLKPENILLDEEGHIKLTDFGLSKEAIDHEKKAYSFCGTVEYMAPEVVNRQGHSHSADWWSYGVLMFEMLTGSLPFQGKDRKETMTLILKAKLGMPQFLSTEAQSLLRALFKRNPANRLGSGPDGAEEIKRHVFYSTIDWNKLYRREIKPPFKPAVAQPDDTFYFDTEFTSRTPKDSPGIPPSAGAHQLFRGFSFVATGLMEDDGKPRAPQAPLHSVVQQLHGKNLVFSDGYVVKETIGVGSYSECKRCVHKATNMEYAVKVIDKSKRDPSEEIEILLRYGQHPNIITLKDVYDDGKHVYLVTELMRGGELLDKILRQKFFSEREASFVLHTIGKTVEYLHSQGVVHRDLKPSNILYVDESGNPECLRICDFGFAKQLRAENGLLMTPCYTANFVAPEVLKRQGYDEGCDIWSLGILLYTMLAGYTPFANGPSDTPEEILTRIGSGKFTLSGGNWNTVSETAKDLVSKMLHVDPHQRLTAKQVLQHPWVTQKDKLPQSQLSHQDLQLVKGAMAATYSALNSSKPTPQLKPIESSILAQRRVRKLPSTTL

[11] = target: T2, Serine/threonine-protein kinase TAO2 (Homo sapiens) (UniProt Q9UL54); assay: Inhibition of TAO2 in human HeLa cells lysate at 2 uM pre incubated for 15 mins followed by ATP acyl phosphate probe addition and measured after 10 mins by LC-MS/MS analysis relative to control; format: subcellular; conditions: time 25.0 min
T2 sequence (whole entry): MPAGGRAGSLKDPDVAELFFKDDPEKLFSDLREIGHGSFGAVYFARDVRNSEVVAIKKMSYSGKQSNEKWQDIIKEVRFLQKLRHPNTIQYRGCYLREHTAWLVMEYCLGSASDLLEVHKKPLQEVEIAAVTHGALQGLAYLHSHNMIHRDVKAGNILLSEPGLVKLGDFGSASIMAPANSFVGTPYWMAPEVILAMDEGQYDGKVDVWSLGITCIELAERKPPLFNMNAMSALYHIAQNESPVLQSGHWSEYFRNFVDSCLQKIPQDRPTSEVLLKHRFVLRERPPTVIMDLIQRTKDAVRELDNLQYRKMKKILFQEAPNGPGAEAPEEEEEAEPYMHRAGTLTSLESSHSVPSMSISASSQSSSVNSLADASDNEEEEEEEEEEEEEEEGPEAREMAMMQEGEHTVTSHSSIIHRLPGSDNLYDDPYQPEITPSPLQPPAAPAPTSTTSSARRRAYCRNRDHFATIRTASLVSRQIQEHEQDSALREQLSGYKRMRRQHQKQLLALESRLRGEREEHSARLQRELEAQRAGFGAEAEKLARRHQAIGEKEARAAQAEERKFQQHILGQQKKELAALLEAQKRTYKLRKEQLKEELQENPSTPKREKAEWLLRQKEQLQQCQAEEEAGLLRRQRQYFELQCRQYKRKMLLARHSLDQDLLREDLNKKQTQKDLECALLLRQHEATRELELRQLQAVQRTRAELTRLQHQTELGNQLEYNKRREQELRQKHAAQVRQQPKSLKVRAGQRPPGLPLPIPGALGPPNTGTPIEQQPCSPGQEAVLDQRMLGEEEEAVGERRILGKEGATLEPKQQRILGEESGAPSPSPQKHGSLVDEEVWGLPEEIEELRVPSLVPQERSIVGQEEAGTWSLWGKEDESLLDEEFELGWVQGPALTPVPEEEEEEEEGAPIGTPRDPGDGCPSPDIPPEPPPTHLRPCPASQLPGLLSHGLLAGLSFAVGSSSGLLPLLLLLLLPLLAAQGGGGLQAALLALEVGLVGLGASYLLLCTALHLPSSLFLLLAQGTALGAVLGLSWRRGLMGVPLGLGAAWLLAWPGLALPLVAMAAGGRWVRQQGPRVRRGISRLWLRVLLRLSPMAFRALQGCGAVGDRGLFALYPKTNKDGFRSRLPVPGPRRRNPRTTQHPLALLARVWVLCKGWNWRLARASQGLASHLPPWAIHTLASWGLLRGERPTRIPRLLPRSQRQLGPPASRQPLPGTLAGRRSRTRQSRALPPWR

[12] = Cmax in Sprague-Dawley rat at 2 mg/kg, po measured up to 8 hrs by LC-MS/MS analysis; format: ADME, organism-based; conditions: in vivo
In short: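 Sprague-Dawley rats given one intravenous dose or one oral dose of 2 mg/kg. Plasma drug concentrations were followed over time, with samples taken out to 8 hr after dosing. PK parameters (clearance, volume of distribution, half-life, oral bioavailability, Cmax) were calculated from these concentration–time data.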

Chain of Glycogen synthase kinase-3 alpha (P49840 whole entry): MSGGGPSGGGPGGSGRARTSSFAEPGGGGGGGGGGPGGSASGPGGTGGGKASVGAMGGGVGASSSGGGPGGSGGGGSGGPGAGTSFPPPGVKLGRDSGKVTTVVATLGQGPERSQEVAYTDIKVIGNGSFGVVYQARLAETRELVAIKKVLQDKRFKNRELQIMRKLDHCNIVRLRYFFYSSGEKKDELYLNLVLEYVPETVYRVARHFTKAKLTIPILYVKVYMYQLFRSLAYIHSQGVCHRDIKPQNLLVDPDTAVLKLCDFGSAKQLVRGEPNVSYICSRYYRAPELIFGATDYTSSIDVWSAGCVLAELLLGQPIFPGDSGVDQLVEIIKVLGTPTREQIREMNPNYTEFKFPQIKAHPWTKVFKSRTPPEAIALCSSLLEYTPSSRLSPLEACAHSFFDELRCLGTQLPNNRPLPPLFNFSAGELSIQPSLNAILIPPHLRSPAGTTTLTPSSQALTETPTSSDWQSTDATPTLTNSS

CCOc1cc(N2CCC(O)CC2)ccc1Nc1ncc2c(n1)N(C)c1ccccc1C(=O)N2C
IC50 [1]: > 50 µM | IC50 [2]: > 50 µM | IC50 [3]: > 50 µM | IC50 [4]: > 50 µM | IC50 [5]: > 50 µM | IC50 [6]: > 50 µM | IC50 [7]: > 50 µM | inhibition [8]: 12.2% | inhibition at 50 µM [9]: 2.5% | inhibition [10]: -7.4% | inhibition [11]: -8.5% | Cmax [12]: 0.522 µM
